Source: PubChem BioAssay (several laboratories)
Most compounds without a hit are left out; they make up all but 2.3% or so of the library.
PAFAH1B3 inh = inhibitors of human PAFAH1B3 | recombinant PAFAH1B3, FP-rhodamine probe, fluorescence polarization | AID 492972 | 340,000 tested, 0.28% active | inhibition, % at 3.39 µM;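 active = inhibition above the screen-wide average of all tested compounds plus 3 SD, cut at about 25% in these data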;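 note: 0% = enzyme with DMSO only and 100% = wells lacking PAFAH1B3 protein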
TDP2 absorb = TDP2 (human) inhibition, absorbance primary screen. O95551. recombinant TDP2, T5PNP hydrolysis, p-nitrophenol absorbance 415 nm. inhibition, % at 12.8 µM. 370,000 tested, 0.34% active. AID 720702;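 active = inhibition above the mean of all tested compounds plus 3 SD, set per campaign, cut at about 25% in these data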;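 note: 0% = DMSO with enzyme and 100% = buffer with substrate but no TDP2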
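Read-out basis: percent inhibition. System: recombinant human TDP2. Buffer or medium: Mg2+-containing Tris-HCl buffer, pH 7.5. Repeats: single replicate. Timing: reaction 2 h, 37 °C. Benchmarks: high control without enzyme, low control DMSO plus TDP2. Probe or stimulus: 5 mM T5PNP. Doses: 12.8 µM only. Measured by: epi absorbance of p-nitrophenol freed from T5PNP by hydrolysis.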
PAFAH1B2 FP inh = PAFAH1B2 (human) inhibition; P68402; recombinant PAFAH1B2, FP-rhodamine activity probe, fluorescence polarization; inhibition, % at 3.39 µM; 340,000 tested, 1.2% active; AID 492953;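 active = inhibition above the mean of all tested compounds plus 3 SD, cut at about 24% in these data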;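 note: 0% = enzyme with DMSO and 100% = wells lacking PAFAH1B2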
PAFAH2 inh = inhibitors of human PAFAH2; Q99487; recombinant PAFAH2, FP-rhodamine activity probe, fluorescence polarization; inhibition, % at 3.39 µM; 340,000 tested, 0.99% active;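 active = inhibition above the mean over all tested compounds plus 3 SD, cut at about 30% in these data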;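 note: inhibitors block probe labeling of enzyme so polarization drops; 0% = enzyme with DMSO and 100% = wells lacking PAFAH2 protein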
Apaf1 inhib = human Apaf-1 inhibition | O14727 | reconstituted apoptosome caspase-3 activity, DEVD-Rh110 fluorescence | inhibition, % at 20 µM | 330,000 tested, 0.71% active | AID 489030; active = inhibition of at least 40% at 20 µM;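 note: plate controls were DMSO wells for no effect and DEVD-CHO caspase inhibitor wells for full effect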
Target sequence (O14727 whole entry, looked up): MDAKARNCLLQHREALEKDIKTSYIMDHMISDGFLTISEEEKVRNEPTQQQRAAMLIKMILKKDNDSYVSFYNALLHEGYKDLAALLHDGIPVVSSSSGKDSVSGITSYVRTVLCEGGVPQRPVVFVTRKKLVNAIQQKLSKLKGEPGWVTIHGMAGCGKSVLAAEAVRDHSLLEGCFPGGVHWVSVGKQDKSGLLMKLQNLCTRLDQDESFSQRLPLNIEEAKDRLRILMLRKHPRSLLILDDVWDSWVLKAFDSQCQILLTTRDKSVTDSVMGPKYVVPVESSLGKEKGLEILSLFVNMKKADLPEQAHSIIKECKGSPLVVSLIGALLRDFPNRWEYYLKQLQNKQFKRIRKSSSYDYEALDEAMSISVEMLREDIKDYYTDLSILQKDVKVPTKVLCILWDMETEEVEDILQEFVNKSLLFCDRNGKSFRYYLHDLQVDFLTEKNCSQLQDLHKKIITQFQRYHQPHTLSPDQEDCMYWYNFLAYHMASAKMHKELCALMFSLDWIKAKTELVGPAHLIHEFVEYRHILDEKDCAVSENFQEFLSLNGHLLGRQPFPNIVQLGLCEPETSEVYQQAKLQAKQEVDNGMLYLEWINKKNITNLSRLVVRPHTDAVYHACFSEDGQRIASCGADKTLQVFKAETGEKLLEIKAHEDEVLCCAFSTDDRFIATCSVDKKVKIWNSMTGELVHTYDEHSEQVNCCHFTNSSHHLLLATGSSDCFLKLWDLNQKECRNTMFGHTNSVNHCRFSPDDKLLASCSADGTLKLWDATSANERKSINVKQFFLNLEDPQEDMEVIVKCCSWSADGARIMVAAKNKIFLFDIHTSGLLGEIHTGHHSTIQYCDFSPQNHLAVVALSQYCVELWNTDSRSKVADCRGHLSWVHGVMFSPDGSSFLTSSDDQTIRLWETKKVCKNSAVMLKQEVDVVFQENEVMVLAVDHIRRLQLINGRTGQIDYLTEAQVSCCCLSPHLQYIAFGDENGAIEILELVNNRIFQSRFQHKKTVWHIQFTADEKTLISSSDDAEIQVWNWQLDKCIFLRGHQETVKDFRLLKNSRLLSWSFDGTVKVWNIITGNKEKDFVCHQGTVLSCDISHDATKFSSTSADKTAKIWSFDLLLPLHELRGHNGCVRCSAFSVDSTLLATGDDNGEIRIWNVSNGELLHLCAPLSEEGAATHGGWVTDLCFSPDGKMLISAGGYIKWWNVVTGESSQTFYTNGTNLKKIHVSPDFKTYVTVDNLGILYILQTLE
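detection = Rh110 fluorescence intensity | test system = biochemical Apaf-1 apoptosome reconstitution | also added = cytochrome c and DEVD-Rh110 substrate | schedule = 30 min plus 50 min, RT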
Apaf-1 inh conf2 = confirmation of Apaf-1 inhibitors. 1,800 tested, 25% active. shares compounds with Apaf1 inhib. inhibition, % at 20 µM. reconstituted apoptosome, caspase-3 DEVD-Rh110 fluorescence;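 active = mean inhibition of at least 40% at 20 µM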;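 note: plate controls were DMSO wells for no effect and DEVD-CHO caspase inhibitor control wells for full effect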
Rh110 quench = counter-screen for Apaf-1 inhibitors: fluorescence interference; activation (fluorescence interference), % at 20 µM; 1,800 tested, under 10 active; shares compounds with Apaf1 inhib; Rh110 fluorescence interference, quenched caspase reaction; AID 504615;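 active = signal rise of 40% or more at 20 µM, treated as a fluorescence artifact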
Fluor interf inh = shows fluorescence interference in the Apaf-1 inhibitor assay format | shares compounds with Apaf1 inhib | fluorescence interference counterscreen, Apaf-1 assay format | IC50, µM | 460 tested, under 10 active | AID 588538; call rule not given here
PAFAH2 FP conf = PAFAH2 (human) inhibition, confirmed | AID 493030 | recombinant PAFAH2, FP-rhodamine activity probe, fluorescence polarization | shares compounds with PAFAH2 inh | inhibition, % at 3.39 µM | 2,300 tested, 65% active;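 active = mean inhibition over three repeats above a set limit taken from the earlier primary screen, cut at about 30% in these data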;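 note: inhibitor blocks binding of rhodamine activity probe so polarization falls; 0% = enzyme with DMSO and 100% = wells lacking PAFAH2 protein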
PAFAH1B3 conf FP = PAFAH1B3 (human) inhibition, confirmed; shares compounds with PAFAH1B3 inh; recombinant PAFAH1B3, FP-Rh activity-based probe, fluorescence polarization; inhibition, % at 3.39 µM; 390 tested, 30% active;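 active = average inhibition over triplicate runs above the hit cutoff set in the earlier primary screen, cut at about 25% in these data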;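 note: 0% = enzyme with DMSO and 100% = wells lacking PAFAH1B3 protein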
TDP2 inh conf = confirmation of human TDP2 inhibitors | shares compounds with TDP2 absorb | recombinant human TDP2, absorbance read-out | inhibition, % at 12.8 µM | 1,100 tested, 22% active; in the data active = inhibition above about 25%;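 note: 0% = vehicle with enzyme and 100% = no enzyme buffer only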
Starred values were filed as active, the others as inactive; x = no result given.

SMILES | PAFAH1B3 inh | TDP2 absorb | PAFAH1B2 FP inh | PAFAH2 inh | Apaf1 inhib | Apaf-1 inh conf2 | Rh110 quench | TDP2 inh conf | others
CCC(C)n1c(NC(=O)c2ccccc2)c(C#N)c2nc3ccccc3nc21 (stereo unspecified) | 35* | 77* | 2 | -2 | 93* | 33 | 9 | x | PAFAH1B3 conf FP=8
O=S(=O)(c1ccc(CN2CCOCCOCCN(Cc3ccc(S(=O)(=O)C(F)(F)F)cc3)CCOCC2)cc1)C(F)(F)F | x | 0 | x | x | x | x | x | x
COc1ccc(-n2nc3ccc(NS(C)(=O)=O)cc3n2)cc1Cl | -7 | 6 | 0 | 7 | 8 | x | x | x
COc1ccc2noc3c2c1C(=O)c1ccccc1-3 | 25 | 38* | 20 | 38* | 78* | 44* | -58 | 30* | Fluor interf inh=59*
CCCCCCCCN1C(=O)[C@@H](CC(=O)NCc2cccc(C(F)(F)F)c2)C[C@@]2(C(=O)OC)C1=C[C@H](COCc1ccccc1)O[C@@H]2C | x | -4 | x | x | x | x | x | x
O=c1oc(-c2cccc(Cl)c2)nc2c1cnn2-c1ccccc1 | 6 | 1 | -3 | 70* | -11 | x | x | x | PAFAH2 FP conf=52*
COC(=O)[C@]12C[C@H](CC(=O)N3CCCC3)C(=O)N(Cc3ccc(Cl)cc3Cl)C1=C[C@H](COCc1ccccc1)O[C@@H]2C | x | 3 | x | x | x | x | x | x
COc1ccc(CN2CN3CCc4ccccc4C3CS2(=O)=O)cc1 (stereo unspecified) | x | -5 | x | x | x | x | x | x
CC1=NN(c2ccc(N)cc2)C(=O)C1 | 3 | 38* | 1 | 9 | 53* | 9 | -6 | 19
COC(=O)[C@]12C[C@H](CC(=O)NCc3cccc4ccccc34)C(=O)N(Cc3ccco3)C1=C[C@H](C(C)(C)C)O[C@@H]2C | x | -4 | x | x | x | x | x | x
Cc1c(Cl)cnc(NC(=O)COC(=O)c2ccc([N+](=O)[O-])s2)c1Cl | 33* | 37* | 16 | 47* | 40* | 33 | 0 | 22
COC1=C(Nc2ccc(C)cc2)C(=O)c2ccccc2C1=O | 6 | 55* | 10 | 13 | 61* | 11 | 0 | 16
COc1cccc(C(=O)OCC(=O)NCCNC(=O)COC(=O)c2cccc(OC)c2OC)c1OC | 6 | 2 | -5 | -3 | 2 | x | x | x
COc1cc(NC(C)CCCN)c2ncccc2c1 (stereo unspecified) | 8 | 64* | -2 | 5 | 92* | 33 | -2 | 18
Cc1ccc(SC2=C(Sc3ccc(C)cc3)C(=O)c3ccccc3C2=O)cc1 | 38* | 18 | 21 | 16 | 64* | 32 | 7 | x | PAFAH1B3 conf FP=35*
CC(C)(C)NCC(O)(c1ccc(Cl)cc1)c1ccc(Cl)cc1 | 3 | x | 9 | -2 | -2 | x | x | x
O=C(O)CN1C(=O)/C(=C\c2cc(Br)ccc2OCc2ccc(Cl)cc2)SC1=S | 9 | 26* | 20 | 32* | x | x | x | 17 | PAFAH2 FP conf=20
COc1ccccc1/C=C/C(=O)OCC(=O)Nc1ccc(Cl)cn1 | 4 | 29* | 3 | 83* | 7 | x | x | -1 | PAFAH2 FP conf=79*
COc1ccc(C(=O)OCCN(C)C2CN(Cc3cn(Cc4cccc(F)c4)nn3)S(=O)(=O)C2)cc1OC (stereo unspecified) | x | 2 | x | x | x | x | x | x
CCOC(=O)c1c2c(n(C)c1C)C(=O)C(=O)c1ccc(Br)cc1-2 | 36* | -3 | 8 | 22 | 96* | 72* | 6 | x | Fluor interf inh=>100;PAFAH1B3 conf FP=21
Cc1ccc(C2C(C#N)=C(N)Oc3n[nH]c(C)c32)cc1 (stereo unspecified) | 8 | -1 | 10 | 6 | 4 | x | x | x
COC(=O)[C@]12C[C@H](CC(=O)NCCCCc3ccccc3)C(=O)N(Cc3ccc(Cl)cc3Cl)C1=C[C@H](COCc1ccccc1)O[C@@H]2C | x | -5 | x | x | x | x | x | x
O=C1CCC[C@H]2[C@@H](Cc3ccccc3)[C@@H](O)CC[C@]23CCCN13 | x | 2 | x | x | x | x | x | x
CC1=NN(Cc2ccccc2)C(=O)C1 | 7 | 58* | 4 | -9 | 65* | 1 | -5 | 6
CCN(c1ccccc1)c1cc2ccccc2c(=O)[nH]1 | 26* | 28* | 13 | 7 | 96* | 59* | 5 | 76* | Fluor interf inh=>100;PAFAH1B3 conf FP=8
SMILES | PAFAH1B3 inh | TDP2 absorb | PAFAH1B2 FP inh | PAFAH2 inh | Apaf1 inhib | Apaf-1 inh conf2 | Rh110 quench | TDP2 inh conf | others
COc1ccc(OC)c(S(=O)(=O)N2CCCCC2C(=O)N2CCN(c3ccccc3F)CC2)c1 (stereo unspecified) | x | 0 | x | x | x | x | x | x
O=C(N1CCOCC1)N1CC[C@H]2[C@H](CCCN2Cc2ccccc2)C1 | x | -5 | x | x | x | x | x | x
CC(C)Cn1c(N)c(C(=O)NCC2CCCO2)c2nc3ccccc3nc21 (stereo unspecified) | 32* | 8 | 8 | 12 | 65* | 30 | 10 | x | PAFAH1B3 conf FP=14
COC(=O)[C@]12C[C@H](CC(=O)NCCCN3CCCC3=O)C(=O)N(Cc3ccc4c(c3)OCO4)C1=C[C@H](COCc1ccccc1)O[C@@H]2C | x | 6 | x | x | x | x | x | x
CCOc1cc(/C=C2/C(=O)N(c3ccccc3)N=C2C)ccc1OC(=O)c1ccco1 | 9 | 77* | 2 | 3 | 97* | 21 | 17 | 29*
CC(NC(=O)COC(=O)C1CC1C)c1ccccc1 (stereo unspecified) | 11 | 6 | -3 | 33* | -10 | x | x | x | PAFAH2 FP conf=30*
O=c1cc(-c2ccc(F)cc2)[nH][nH]1 | 7 | 55* | 1 | 3 | 50* | 2 | -8 | 8
O=c1c2cc3cccnc3nc2ncn1Cc1cccs1 | x | 9 | x | x | x | x | x | x
CCOC(=O)C1CCCN(C2=C(NS(=O)(=O)c3ccc(Br)cc3)C(=O)c3ccccc3C2=O)C1 (stereo unspecified) | 16 | 43* | 16 | 17 | 67* | 48* | 21 | 13
O=C1C(Nc2cccc(O)c2)=C(N2CCCCC2)C(=O)c2ccccc21 | 66* | 51* | 25* | 60* | 88* | 91* | 0 | 52* | Fluor interf inh=>100
COc1ccc([C@H]2OC(=O)C[C@H]2C(=O)N2CCCCC2)cc1OC | x | -3 | x | x | x | x | x | x
CCOC(=O)N1CCN(C(=O)C[C@H]2C(=O)N(CCCOC)C3=CCCC[C@@]32C(=O)OCC)CC1 | x | -4 | x | x | x | x | x | x
CCS(=O)(=O)N1Cc2ccccc2CC1C(=O)Nc1nnc(SCc2c(Cl)cccc2Cl)s1 (stereo unspecified) | -9 | 1 | 6 | 52* | 26 | x | x | x | PAFAH2 FP conf=35*
COc1cc(/C=C2/C(=O)N(c3ccc([N+](=O)[O-])cc3)N=C2N2CCOCC2)ccc1O | 7 | 67* | -1 | -1 | 86* | 39 | 3 | 32*
CCOC(=O)N1C(=O)C[C@](Sc2ccc(OC)cc2)(C(=O)N2CCCC2)[C@H]1c1ccc(OC)cc1 | x | 1 | x | x | x | x | x | x
COC(=O)C1CN(Cc2cn(Cc3ccc(OC)cc3)nn2)CCS(=O)(=O)N1Cc1ccc(OC)cc1 (stereo unspecified) | x | -1 | x | x | x | x | x | x
